Test results reported in paper PMC2212161 (The Journal of Experimental Medicine, 1998).
Read-outs that look alike come from different tables or passages of the source. Each block holds one substance with its values, some of them ahead of it.

Legend:
PARP = test: Immunoblotting for PARP cleavage in Fas-stimulated Jurkat cells; format: cell-based, human; details: Fig. 5 C
How it was run: (§1)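 Jurkat cells were preincubated with inhibitor, then Fas-stimulated. Whole-cell extracts were made by boiling pellets 3 min in SDS sample buffer (50 mM Tris-HCl pH 6.8, 15% sucrose, 3% SDS). Gels were 5% SDS-PAGE for NuMA (rabbit polyclonal r240-C) and 10% for PARP (mAb C-2-10) and PAK2 (rabbit anti-ste20-subdomain VI). Proteins were blotted to nitrocellulose and cleavage fragments immunodetected.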

NuMA [1] = test: Immunoblotting for NuMA cleavage in Fas-stimulated Jurkat cells; format: cell-based, human; details: Fig. 5 B
How it was run: as §1

F20/caspase-3-p20 [2] = details: cited from earlier work
[3] = tested on: Fas-stimulated Jurkat cells; test: Flow cytometric analysis of DNA fragmentation; format: cell-based, human; details: anti-Fas mAb 4 h, Fig. 7 B
How it was run: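 Jurkat cells were pretreated with inhibitor, then given anti-Fas mAb for 4 h. Cells (10⁶) were fixed in 70% ethanol for 2 h on ice, washed in PBS, and treated with 10 μg/ml RNase A for 30 min at 37°C. They were stained with 50 μg/ml propidium iodide for 30 min on ice in the dark, and PI (log scale) was recorded against forward scatter by flow cytometry.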

F17/caspase-3-p17 [4] = test: Cell-free caspase activation in Jurkat extracts triggered by caspase-8: F17; format: biochemical, human
[5] = tested on: Fas-stimulated Jurkat cells; test: Mitochondrial PT; format: cell-based, human; details: Fas stimulation 4 h, Fig. 9 B
How it was run: (§2)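 Jurkat cells (5 × 10⁵) were pretreated 1 h with inhibitor, then stimulated with anti-Fas for 4 h. Cells were mesh-filtered and analysed at once by flow cytometry.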

F19/caspase-6 [6] = details: cited from earlier work
F19/caspase-6 [7] = format: cell-based, human; details: inhibitor 10–100 μM preincubated before Fas receptor cross-linking; Fig. 2 C
[8] = tested on: Fas-stimulated Jurkat cells; test: Apoptotic body formation; format: cell-based, human; details: for Appearance of the cell population with the lowest FSC: flow cytometry; for Apoptotic body formation: phase contrast microscopy, Fig. 8
How it was run: (§3)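 Jurkat cells were preincubated 1 h at 37°C with inhibitor or 1% DMSO, then stimulated with anti-Fas mAb for 4 h. Cell size was read as forward scatter in flow cytometry, from PhiPhiLux-loaded or PI-stained cells. Reference was the lower FSC border of normally growing cells. Cell shape and apoptotic bodies were viewed by phase contrast microscopy.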

[9] = tested on: Fas-stimulated Jurkat cells; test: PS externalization; format: cell-based, human; details: Fas stimulation 4 h, Fig. 9 B; for PS externalization (increase in annexin V binding): inhibitor 100 μM pretreated 1 h
How it was run: as §2

F17/caspase-3-p17 [10] = format: cell-based, human
F19/caspase-6 [11] = test: Cell-free caspase activation in Jurkat extracts triggered by caspase-8: F19; format: biochemical, human
Caspase-8 = test: Sensitivity of caspase-8 to DMQD-CHO; format: biochemical; details: data not shown
[12] = tested on: caspase activity in Fas-stimulated Jurkat cells; test: Flow cytometric analysis of intracellular caspase activity with PhiPhiLux-G2D2; format: cell-based, human; details: inhibitor 100 μM alone without Fas stimulation; data not shown
[13] = tested on: Fas-stimulated Jurkat cells; test: Shrinkage of cytoplasm / cell size; format: cell-based, human; details: for Shrinkage of cytoplasm / decrease in cell size (FSC): Figs. 3 B and 7 B; for Fas-induced shrinkage of cells: phase contrast microscopy, Fig. 8
How it was run: as §3

[14] = tested on: active caspases in Jurkat cytoplasmic extracts; format: biochemical, human; details: inhibitor 10 μM; Fig. 2 A
PAK2 = test: Immunoblotting for PAK2 cleavage in Fas-stimulated Jurkat cells; format: cell-based, human; details: Fig. 5 D
How it was run: as §1

F22/caspase-7 [15] = format: cell-based, human
F20/caspase-3-p20 [16] = format: cell-based, human
[17] = tested on: Fas-stimulated Jurkat cells; test: Nuclear morphological changes; format: cell-based, human; details: inhibitor 100 μM preincubated 1 h 37°C; anti-Fas mAb 4 h; DAPI; Fig. 6
How it was run: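 Jurkat cells were preincubated 1 h at 37°C with inhibitor (1, 10 or 100 μM) or 1% DMSO, then stimulated with anti-Fas mAb for 4 h; unstimulated cells were kept 4 h as control. Cells were fixed with 1% glutaraldehyde, stained with 2 μg/ml DAPI, and scored microscopically for chromatin condensation, nuclear shrinkage and fragmentation.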

F22/caspase-7 [18] = test: Cell-free caspase activation in Jurkat extracts triggered by caspase-8: F22; format: biochemical, human
NuMA [19] = details: Fas-stimulated Jurkat cells; cited from earlier work
F20/caspase-3-p20 [20] = test: Cell-free caspase activation in Jurkat extracts triggered by caspase-8: F20; format: biochemical, human; details: inhibitor 10 nM added before caspase-8; data not shown
pro–caspase-7 = test: Processing of pro–caspase-7 in Fas-stimulated Jurkat cells; format: cell-based, human; details: inhibitor 100 μM; same blot reprobed with anti–caspase-7 Ab; Fig. 1 B
How it was run: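 The affinity-labeling blot from Jurkat cells (inhibitor preincubation 1 h, anti-Fas CH-11 100 ng/ml, 4 h, serum-free RPMI-1640) was reprobed with anti-caspase-7 antibody to follow pro-caspase-7 processing.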

[21] = tested on: active caspases in Fas-stimulated Jurkat cells; format: cell-based, human; details: inhibitor 100 μM, preincubated 1 h; anti-Fas mAb 4 h; Fig. 1 A
[22] = tested on: KB epidermal carcinoma cells; details: inhibitor 50 μM; cited from earlier work
[23] = inhibitor 100 μM pretreated 1 h
[24] = inhibitor 10–100 μM preincubated before Fas receptor cross-linking, Fig. 2 C
[25] = inhibitor 100 μM, flow cytometry
[26] = inhibitor 10 nM added before caspase-8, data not shown
[27] = inhibitor 10 μM, preincubated 1 h, anti-Fas mAb 4 h, Fig. 1 A

- Sensitivity of caspase-8 (Caspase-8): relatively insensitive
Substance: Ac-DMQD-aldehyde [DMQD-CHO]
- PARP cleavage (PARP; inhibitor 100 μM): only weakly inhibited
- Generation of the 160-kD NuMA fragment (NuMA [1]; inhibitor 100 μM): blocked
- Generation of the 180-kD NuMA fragment (NuMA [1]; inhibitor 100 μM): blocked
- Concentrations previously shown to block the activity of F20/caspase-3-p20 (F20/caspase-3-p20 [2]): 1 to 2 µM
- DNA fragmentation ([3]; inhibitor 100 μM): completely inhibited
- Labeling of F17/caspase-3-p17 (F17/caspase-3-p17 [4]; inhibitor 1–2 μM, Jurkat extract preincubated, caspase-8, 4 h 37°C, Fig. 2 A): suppressed
- Mitochondrial PT [5, 23]: not affected
- Concentration required to block activity of caspase-6 relative to caspase-7 (F19/caspase-6 [6]; higher for caspase-6): ~10 fold
- Activity of F19/caspase-6 (F19/caspase-6 [6]; inhibitor even at 100 μM): insensitive
- Appearance of F19/caspase-6 (F19/caspase-6 [7]): blocked
- Appearance of the cell population with the lowest FSC ([8]; inhibitor 100 μM, Figs. 3 B and 7 B): suppressed
- Apoptotic body formation ([8]; inhibitor 100 μM): formed no apoptotic bodies
- PS externalization (increase in annexin V binding) [9]: suppressed
- Labeling of F17/caspase-3-p17 (F17/caspase-3-p17 [10]; [24]): suppressed
- Concentration preventing appearance of F19/caspase-6 (F19/caspase-6 [11]; preincubation before addition of caspase-8, Fig. 2 A): 1 to 2 µM
- Increase in PhiPhiLux-G2D2 fluorescence or cell shrinkage [12]: did not induce
- Shrinkage of cytoplasm / decrease in cell size (FSC) [13, 25]: proceeded to a significant degree
- Fas-induced shrinkage of cells ([13]; inhibitor 100 μM): Neither 100 μM DMQD-CHO (Fig. 8 h) nor 10 μM VEID-CHO (Fig. 8 d) affected
- Caspase labeling (all) [14]: loss of all labeling
- Cleavage of PAK2 (PAK2; inhibitor 100 μM): suppressed
- Activation of caspase-7 (time course) (F22/caspase-7 [15]; inhibitor 100 μM preincubated 1 h, Fig. 2 D): uninterrupted
- Labeling of F22 (F22/caspase-7 [15]; inhibitor up to 100 μM, Fig. 2 C): persisted
- Labeling of F20/caspase-3-p20 (F20/caspase-3-p20 [16]; [24]): suppressed
- Nuclear morphological changes [17]: completely blocked
- Labeling of F22/caspase-7 (F22/caspase-7 [18]; inhibitor up to 5 μM, Fig. 2 A): unhindered

Substance: DEVD-CHO
- NuMA cleavage (NuMA [19]): blocked

Substance: acetyl-Val-Ileu-Asp-aldehyde [VEID-CHO]
- PARP cleavage (PARP; inhibitor 1 μM): did not affect
- PARP cleavage (PARP; inhibitor 10 μM): Partial blockade
- PARP cleavage (PARP; inhibitor 100 μM): markedly suppressed
- Proteolysis yielding the 180-kD NuMA fragments (NuMA [1]; inhibitor 1 μM): not affected
- 180-kD NuMA fragment (NuMA [1]; inhibitor 10 μM): moderate decrease
- Production of the 160-kD NuMA fragment (NuMA [1]; inhibitor 1–10 μM): suppressed
- DNA fragmentation ([3]; inhibitor 100 μM): suppresses both
- DNA fragmentation ([3]; inhibitor up to 10 μM): did not prevent
- Activation of caspase-3-p17 in cell-free activation (F17/caspase-3-p17 [4]; [26]): minimal effects
- Mitochondrial PT ([5]; inhibitor 10 μM pretreated 1 h): Neither PT nor PS externalization were affected
- Mitochondrial PT [5, 23]: markedly inhibited
- Activation of caspase-3-p20 in cell-free activation (F20/caspase-3-p20 [20]): minimal effects
- Appearance of the cell population with the lowest FSC ([8]; inhibitor 10 μM, Fig. 7 B): had no effect
- Apoptotic body formation ([8]; inhibitor up to 10 μM): did not prevent
- PS externalization ([9]; inhibitor 10 μM pretreated 1 h): Neither PT nor PS externalization were affected
- PS externalization (increase in annexin V binding) [9]: markedly inhibited
- Labeling of F17/caspase-3-p17 (F17/caspase-3-p17 [10]; [27]): Suppression
- Processing of pro–caspase-7 (pro–caspase-7): blocked
- Activity of caspase-6 in cell-free activation (F19/caspase-6 [11]; [26]): selectively blocked
- Cell size (FSC) ([13]; inhibitor 10 μM, flow cytometry, Fig. 7 B): had no effect
- Fas-induced shrinkage of cells ([13]; inhibitor 10 μM): Neither 100 μM DMQD-CHO (Fig. 8 h) nor 10 μM VEID-CHO (Fig. 8 d) affected
- Shrinkage of cytoplasm / decrease in cell size (FSC) [13, 25]: markedly suppressed
- Fas-induced shrinkage of cells ([13]; inhibitor 100 μM): completely blocked
- Cleavage of PAK2 (PAK2; inhibitor up to 10 μM): failed to affect
- Caspase labeling (all) [21]: loss of all caspase labeling
- Labeling of F22/caspase-7 (F22/caspase-7 [15]; [27]): unaffected
- Labeling of F20/caspase-3-p20 (F20/caspase-3-p20 [16]; [27]): unaffected
- Activation of caspase-7 in cell-free activation (F22/caspase-7 [18]; [26]): minimal effects

Substance: benzyloxycarbonyl-Asp-Glu-Val-Asp(OMe)-fluoromethylketone [zDEVD-FK]
- Fas-induced chromatin condensation and apoptotic body formation [22]: abolished

Substance: benzyloxycarbonyl-Val-Ala-Asp(OMe)-fluoromethylketone [zVAD-fmk]
- NuMA cleavage (NuMA [19]): blocked
